Experimental data as given in ChEMBL document CHEMBL1126839, “Imidazol-1-yl and pyridin-3-yl derivatives of 4-phenyl-1,4-dihydropyridines combining Ca2+ antagonism and thromboxane A2 synthase inhibition” (J Med Chem, 1993).

Legend:
Cavia porcellus [1] = species: Cavia porcellus; test: Tested for [Ca2+] antagonism in guinea pig ileum; type: functional
Summary of the method: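 Screening preparation under 1 g tension; isometric contractions to 60 mM KCl elicited at 15-min intervals without and with increasing compound concentrations. IC50 (concentration inhibiting the KCl response by 50%) from least-squares regression.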

Cavia porcellus [2] = species: Cavia porcellus; test: Tested for [Ca2+] antagonism in guinea pig right ventricle; type: functional; conditions: Heart right ventricle
Summary of the method: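 Male guinea pig (0.5–0.8 kg) right ventricular strips (10 × 2 mm) in oxygenated Tyrode at 29 °C, 1 g preload. Electrically paced (3 ms, 2 Hz) for 60 min, depolarized with 22 mM KCl, then contractility restored with 10 μM histamine at 0.2 Hz pacing. Isometric contraction recorded; IC50 from computerized regression analysis.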

Oryctolagus cuniculus = species: Oryctolagus cuniculus; test: Tested for [Ca2+] antagonism in rabbit renal artery; type: functional
Summary of the method: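 Isolated renal artery under 1 g tension; isometric contractions to 60 mM KCl repeated at 30 min intervals without and with increasing concentrations of test compound or nifedipine as reference. IC50 from the concentration–response.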

Cavia porcellus [3] = species: Cavia porcellus; test: Tested for [Ca2+] antagonism in guinea pig atria; type: functional
Summary of the method: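 Male guinea pig (0.5–0.8 kg) spontaneously beating atria in oxygenated (95% O2/5% CO2) Locke solution at 37 °C under 1 g preload, rested 60 min. Compounds added cumulatively with 30 min contact per concentration. Isometric contraction recorded; IC25 from computerized regression analysis.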

Thromboxane-A synthase = target: T1, Thromboxane-A synthase (Rattus norvegicus, UniProt P49430); test: In vitro inhibition of thromboxane B2 production in rat whole blood.; type: functional, tissue-based
T1 sequence (P49430 whole entry): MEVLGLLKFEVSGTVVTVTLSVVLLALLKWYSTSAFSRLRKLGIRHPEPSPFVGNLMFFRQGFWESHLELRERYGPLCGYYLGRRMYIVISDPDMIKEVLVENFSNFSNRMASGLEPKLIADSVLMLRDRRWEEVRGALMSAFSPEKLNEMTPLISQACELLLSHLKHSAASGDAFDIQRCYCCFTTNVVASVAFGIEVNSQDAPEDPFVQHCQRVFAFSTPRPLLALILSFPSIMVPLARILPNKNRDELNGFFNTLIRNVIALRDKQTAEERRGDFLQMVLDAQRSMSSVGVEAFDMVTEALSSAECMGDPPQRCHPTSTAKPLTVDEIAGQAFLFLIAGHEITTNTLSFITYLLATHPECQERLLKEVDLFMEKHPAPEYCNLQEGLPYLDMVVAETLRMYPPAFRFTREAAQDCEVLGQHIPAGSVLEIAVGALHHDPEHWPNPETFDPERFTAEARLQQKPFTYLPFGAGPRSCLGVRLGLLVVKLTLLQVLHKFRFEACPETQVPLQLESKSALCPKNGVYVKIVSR

Cavia porcellus [4] = species: Cavia porcellus; test: Inhibition of K+ induced contractions of the isolated guinea pig ileum.; type: functional

IC50 (Thromboxane-A synthase) | IC50 (Cavia porcellus [4]) | Compound | IC50 (Cavia porcellus [1]) | IC50 (Cavia porcellus [2]) | IC50 (Oryctolagus cuniculus) | IC25 (Cavia porcellus [3])
> 1000 nM | 23000 nM | CCOC(=O)C1=C(C)N=C(C)/C(=C(/O)OCC)C1c1ccc(-n2ccnc2)cc1 (centres undefined) |  |  |  | 
640 nM | 8840 nM | CCOC(=O)C1=C(C)N(C)C(C)=C(C(=O)OCC)C1c1cccc(-n2ccnc2)c1 |  |  |  | 
> 1000 nM | 970 nM | CCOC(=O)C1=C(CC)N=C(CC)/C(=C(/O)OCC)C1c1cccc(-n2ccnc2)c1 (centres undefined) |  |  |  | 
270 nM | 850 nM | COC(=O)C1=C(C)N=C(C)/C(=C(/O)OC)C1c1cccc(-n2ccnc2)c1 (centres undefined) |  |  |  | 
> 1000 nM | 1960 nM | CCO/C(O)=C1\C(C)=NC(C)=C(C(=O)O)C1c1cccc(-n2ccnc2)c1 (centres undefined) |  |  |  | 
260 nM | > 10000 nM | CO/C(O)=C1\C(C)=NC(C)=C(C(C)=O)C1c1cccc(-n2ccnc2)c1 (centres undefined) |  |  |  | 
400 nM | 1950 nM | CCO/C(O)=C1\C(COC)=NC(C)=C(C(=O)OC)C1c1cccc(-n2ccnc2)c1 (centres undefined) |  |  |  | 
300 nM | 2370 nM | CCO/C(O)=C1\C(COCCN)=NC(C)=C(C(=O)OC)C1c1cccc(-n2ccnc2)c1 (centres undefined) |  |  |  | 
> 1000 nM | 60 nM | CCO/C(O)=C1\C(C)=NC(C)=C(C(=O)OCCN(C)Cc2ccccc2)C1c1cccc(-c2cccnc2)c1 (centres undefined) |  |  |  | 
240 nM | 260 nM | CCO/C(O)=C1\C(C)=NC(C)=C(C(=O)OC)C1c1cccc(-n2ccnc2)c1 (centres undefined) |  |  |  | 
730 nM | 1670 nM | CCOC(=O)C1=C(C)N=C(C)/C(=C(/O)OCC)C1c1cccc(Cn2ccnc2)c1 (centres undefined) |  |  |  | 
280 nM | 100 nM | CCOC(=O)C1=C(C)N=C(C)/C(=C(/O)OCC)C1c1cccc(-c2cccnc2)c1 (centres undefined) |  |  |  | 
220 nM | 50 nM | CCO/C(O)=C1\C(C)=NC(C)=C(C(=O)OCCN(C)Cc2ccccc2)C1c1cccc(-n2ccnc2)c1 (centres undefined) |  |  |  | 
170 nM | 60 nM | CCOC(=O)C1=C(C)N=C(C)/C(=C(/O)OCC)C1c1cccc(-n2ccnc2)c1 (centres undefined) | 61.5 nM | 2150 nM | 111 nM | 94.2 nM
> 1000 nM | > 10000 nM | CCOC(=O)c1c(C)nc(C)c(C(=O)OCC)c1-c1cccc(-n2ccnc2)c1 |  |  |  | 
> 1000 nM | 1500 nM | CC1=NC(C)=C(C(=O)OCC(C)C)C(c2cccc(-c3cccnc3)c2)/C1=C(\O)OCC(C)C (centres undefined) |  |  |  | 
> 1000 nM | 460 nM | CCOC(=O)C1=C(C)N=C(C)/C(=C(/O)OCC)C1c1ccccc1-n1ccnc1 (centres undefined) |  |  |  | 

Compound | IC50 (Thromboxane-A synthase) | IC50 (Cavia porcellus [4]) | IC50 (Cavia porcellus [1]) | IC50 (Cavia porcellus [2]) | IC50 (Oryctolagus cuniculus) | IC25 (Cavia porcellus [3])
COC(=O)C1=C(C)NC(C)=C(C(=O)OC)C1c1ccccc1[N+](=O)[O-] [NIFEDIPINE] | > 10000 nM | 4 nM | 4.7 nM | 57.8 nM | 6.9 nM | 31.5 nM
